Here are results for three compounds from ChEMBL document CHEMBL4196119, “Quinoxaline-Based Linear HCV NS3/4A Protease Inhibitors Exhibit Potent Activity against Drug Resistant Variants” (ACS Med Chem Lett, 2018).

One may read the Ki as a dissociation constant, usually derived from enzyme kinetics or from competition with a known ligand. A higher Ki goes with a looser hold on the target. By EC50 is commonly meant the concentration giving half of the maximal effect.

For assay [1], the target named is Hepatitis C virus serine protease, NS3/NS4A (Hepatitis C virus, UniProt A3EZI9+D2K2A8). The assay is described as follows: Inhibition of wild type HCV genotype 1a NS3/4A protease expressed in Escherichia coli BL21(DE3) using Ac-DE-Dap(QXL 520)-EE-Abu-psi-[COO]AS-C(5-FAMsp)-NH2 as substrate preincubated for 1 hr followed by substrate addition. Set-up: species or system Hepatitis C virus subtype 1a. In short, it runs like this:
(§1)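 Enzyme inhibition constants (Ki) were determined against GT1a NS3/4A protease in three forms: wild type, R155K and D168A.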

Assay [2] has as its system Hepatitis C virus. The assay is described as follows: Selectivity ratio of EC50 for HCV genotype 1b Con1 harboring HCV genotype 1a H77 NS3 D168V mutant infected in human HuH7 cells to EC50 for HCV genotype 1b Con1 harboring HCV genotype 1a H77 wild type NS3 infected in human HuH7 cells. The class given is functional, Hepacivirus hominis, isolate Con1.
The test system of assay [3] is Hepatitis C virus. Description: Selectivity ratio of EC50 for HCV genotype 1b Con1 harboring HCV genotype 1a H77 NS3 D168A mutant infected in human HuH7 cells to EC50 for HCV genotype 1b Con1 harboring HCV genotype 1a H77 wild type NS3 infected in human HuH7 cells. The class given is functional, Hepacivirus hominis, isolate Con1.
Assay [4] deals with Hepatitis C virus. The assay is described as follows: Antiviral activity against HCV genotype 1b Con1 harboring HCV genotype 1a H77 wild type NS3 infected in human HuH7 cells assessed as inhibition of viral replication after 96 hrs by luciferase reporter gene assay. The note with it: isolate Con1, Huh-7, 96 h. The format is functional, organism-based, Hepacivirus hominis. In short, it runs like this: (§2)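 Cell-based replicon antiviral assays against wild-type HCV and the R155K, A156T, D168A and D168V variants. Potency was expressed as EC50.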
(In general: In a reporter assay the amount or activity of a reporter protein is the signal.)

For assay [5], the target named is Hepatitis C virus serine protease, NS3/NS4A (Hepatitis C virus, UniProt A3EZI9+D2K2A8, R155K). The assay is described as follows: Inhibition of HCV genotype 1a NS3/4A protease R155K mutant expressed in Escherichia coli BL21(DE3) using Ac-DE-Dap(QXL 520)-EE-Abu-psi-[COO]AS-C(5-FAMsp)-NH2 as substrate preincubated for 1 hr followed by substrate addition. Set-up: species or system Hepatitis C virus subtype 1a. In short, it runs like this:
as §1

Assay [6] addresses Hepatitis C virus serine protease, NS3/NS4A (Hepatitis C virus, UniProt A3EZI9+D2K2A8, D168A). The assay is described as follows: Inhibition of HCV genotype 1a NS3/4A protease D168A mutant expressed in Escherichia coli BL21(DE3) using Ac-DE-Dap(QXL 520)-EE-Abu-psi-[COO]AS-C(5-FAMsp)-NH2 as substrate preincubated for 1 hr followed by substrate addition. Set-up: species or system Hepatitis C virus subtype 1a. In short, it runs like this: as §1

Assay [7] deals with Hepatitis C virus. Description: Antiviral activity against HCV genotype 1b Con1 harboring HCV genotype 1a H77 NS3 D168V mutant infected in human HuH7 cells assessed as inhibition of viral replication after 96 hrs by luciferase reporter gene assay. Particulars: isolate Con1, Huh-7, 96 h. The class given is functional, organism-based, Hepacivirus hominis. An outline of the steps: as §2

In assay [8] the test system is Hepatitis C virus. The assay is described as follows: Antiviral activity against HCV genotype 1b Con1 harboring HCV genotype 1a H77 NS3 A156T mutant infected in human HuH7 cells assessed as inhibition of viral replication after 96 hrs by luciferase reporter gene assay. The class given is functional, organism-based, Hepacivirus hominis. The note with it: isolate Con1, Huh-7, 96 h. In short, it runs like this:
as §2

For assay [9], the system named is Hepatitis C virus. The assay is described as follows: Antiviral activity against HCV genotype 1b Con1 harboring HCV genotype 1a H77 NS3 R155K mutant infected in human HuH7 cells assessed as inhibition of viral replication after 96 hrs by luciferase reporter gene assay. The class given is functional, organism-based, Hepacivirus hominis. Particulars: isolate Con1, Huh-7, 96 h. In short, it runs like this:
as §2

Assay [10] relates to Hepatitis C virus. The assay is described as follows: Antiviral activity against HCV genotype 1b Con1 harboring HCV genotype 1a H77 NS3 D168A mutant infected in human HuH7 cells assessed as inhibition of viral replication after 96 hrs by luciferase reporter gene assay. The note with it: isolate Con1, Huh-7, 96 h. The format is functional, organism-based, Hepacivirus hominis. An outline of the steps:
as §2

The test system of assay [11] is Hepatitis C virus. Description: Selectivity ratio of EC50 for HCV genotype 1b Con1 harboring HCV genotype 1a H77 NS3 A156T mutant infected in human HuH7 cells to EC50 for HCV genotype 1b Con1 harboring HCV genotype 1a H77 wild type NS3 infected in human HuH7 cells. The class given is functional, Hepacivirus hominis, isolate Con1.
Assay [12] concerns Hepatitis C virus. The assay is described as follows: Selectivity ratio of EC50 for HCV genotype 1b Con1 harboring HCV genotype 1a H77 NS3 R155K mutant infected in human HuH7 cells to EC50 for HCV genotype 1b Con1 harboring HCV genotype 1a H77 wild type NS3 infected in human HuH7 cells. The format is functional, Hepacivirus hominis, isolate Con1.

`C=C[C@@H]1C[C@]1(NC(=O)[C@@H]1C[C@@H](Oc2nc3cc(OC)ccc3nc2Cl)CN1C(=O)[C@@H](NC(=O)OC1CCCC1)C(C)(C)C)C(=O)NS(=O)(=O)C1(C)CC1`: the values for the inhibition constant Ki in assay [1], in [5] and in [6] were 3.9 nM, 5.2 nM and 51 nM, respectively. Further, the “Ratio EC50” value with Hepatitis C virus [2] is recorded as 7.4; in the assay with Hepatitis C virus [3], 8.1; in the assay on Hepatitis C virus [11], 53; with Hepatitis C virus [12], 8.7. Also, the EC50 was found to be 3.1 nM with Hepatitis C virus [4]; 23 nM with Hepatitis C virus [7]; 163 nM in the assay with Hepatitis C virus [8]; 27 nM in the assay on Hepatitis C virus [9]; 25 nM in the assay with Hepatitis C virus [10].
Take `C=C[C@@H]1C[C@]1(NC(=O)[C@@H]1C[C@@H](Oc2nc3cc(OC)ccc3nc2C)CN1C(=O)[C@@H](NC(=O)OC1CCCC1)C(C)(C)C)C(=O)NS(=O)(=O)C1(C)CC1`: the values for the inhibition constant (Ki) in assay [1], in assay [5] and in assay [6] were 7.1 nM, 10 nM and 140 nM, respectively. Moreover, the “Ratio EC50” value in the assay with Hepatitis C virus [2] came out at 13; with Hepatitis C virus [3] it was 10; with Hepatitis C virus [11], 19; in the assay with Hepatitis C virus [12], 6.2. Also, the EC50 is 4.5 nM in the assay on Hepatitis C virus [4]; 59 nM in the assay on Hepatitis C virus [7]; 87 nM in the assay with Hepatitis C virus [8]; 28 nM with Hepatitis C virus [9]; 45 nM with Hepatitis C virus [10].
`C=C[C@@H]1C[C@]1(NC(=O)[C@@H]1C[C@@H](Oc2nc3cc(OC)ccc3nc2Cl)CN1C(=O)[C@@H](NC(=O)OC1CCCC1)C(C)(C)C)C(=O)NS(=O)(=O)C1CC1`: the Ki came out at 3.8 nM in assay [1], 4.1 nM in [5] and 99 nM in assay [6]. Further, the “Ratio EC50” value amounted to 7.3 in the assay on Hepatitis C virus [2], 6.8 in the assay with Hepatitis C virus [3], 40 in the assay on Hepatitis C virus [11] and 5.4 in the assay with Hepatitis C virus [12]. Moreover, the EC50 in the assay on Hepatitis C virus [4] amounted to 7.4 nM; in the assay with Hepatitis C virus [7], 54 nM; with Hepatitis C virus [8], 292 nM; with Hepatitis C virus [9], 40 nM; with Hepatitis C virus [10] it was 50 nM.
